The test system of assay [1] is Mus musculus. The experiment in a line: Minimum effective dose was evaluated in lox melanoma human tumor graft model in athymic mice when administered intravenously. The note with it: iv, read-out: MED.
Assay [2] addresses T1, Tubulin beta-1 chain (Homo sapiens, UniProt Q9H4B7). The experiment in a line: Percent inhibition of tubulin polymerization at 0.3 uM concentration. The format is functional.
Assay [3] has as its system KB. Put plainly: Concentration required to inhibit tumor cell growth in KB-8-5 cells. It is filed as functional, cell-based, Homo sapiens. The note with it: Homo sapiens, KB. The essentials: (§1)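 Cytotoxicity was measured in paclitaxel-sensitive KB-3-1 cells and in KB-8-5 and KB-V1 cells, which express moderate and high P-glycoprotein respectively. Result is the average IC50 (nM) ± SEM; SEM is omitted where it is below 10% of the average.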

The test system of assay [4] is KB. The experiment in a line: Concentration required to inhibit tumor cell growth in KB-V1 cells. The format is functional, cell-based. The note with it: Homo sapiens. The procedure, abridged: as §1
Assay [5] concerns Mus musculus. The experiment in a line: Minimum tolerated dose was evaluated in lox melanoma human tumor graft model in athymic mice when administered intravenously.
Assay [6] can be described thus: Concentration required to inhibit tumor cell growth in KB-3-1 cells. The format is functional, cell-based, Homo sapiens. The note with it: Homo sapiens, KB 3-1. The procedure, abridged: as §1
The subject of assay [7] is HCT-15. Put plainly: Inhibitory concentration against HCT-15 cells was evaluated. The format is functional, cell-based. Particulars: Homo sapiens. The procedure, abridged:
(§2)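 Cytotoxicity panel covered tumor lines differing in P-glycoprotein expression. Lox melanoma and KM20 have none; NCI-H1299, HCT-15 and S1 express it. Result is the average IC50 (nM) ± SEM.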

The test system of assay [8] is LOX IMVI. Put plainly: Inhibitory concentration against Lox melanoma cells. It is filed as functional, cell-based. The note with it: Homo sapiens. The essentials:
as §2

For assay [9], the target named is T1, Tubulin beta-1 chain. Put plainly: Binding affinity towards tubulin.
Assay [10] deals with NCI-H1299. Put plainly: Inhibitory concentration against NCI-H1299 cells was evaluated. The format is functional, cell-based. The note with it: Homo sapiens. The essentials: as §2
Assay [11] is described as follows: Inhibitory concentration against KM20 cells was evaluated. It is filed as functional, cell-based, Homo sapiens. The procedure, abridged:
as §2

Assay [12] in a line: Inhibitory concentration against S1 cells was evaluated. The format is functional, cell-based. The procedure, abridged:
as §2

pIC50, pKd: −log10 of the molar value.

T1 sequence (Q9H4B7 whole entry): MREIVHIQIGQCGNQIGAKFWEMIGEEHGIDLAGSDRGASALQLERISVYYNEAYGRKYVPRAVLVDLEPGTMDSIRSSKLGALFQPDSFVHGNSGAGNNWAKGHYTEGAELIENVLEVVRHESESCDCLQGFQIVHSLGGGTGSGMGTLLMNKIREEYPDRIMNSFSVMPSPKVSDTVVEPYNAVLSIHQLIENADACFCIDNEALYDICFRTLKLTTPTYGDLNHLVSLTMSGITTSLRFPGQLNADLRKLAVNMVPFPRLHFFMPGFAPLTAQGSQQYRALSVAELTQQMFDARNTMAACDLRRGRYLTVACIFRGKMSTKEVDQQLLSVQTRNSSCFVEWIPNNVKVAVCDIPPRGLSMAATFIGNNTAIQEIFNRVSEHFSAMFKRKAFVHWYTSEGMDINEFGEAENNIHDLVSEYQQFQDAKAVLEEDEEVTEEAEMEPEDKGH

Take `CN[C@H](C(=O)N[C@H](C(=O)N(C)[C@H](/C=C(\C)C(=O)O)C(C)C)C(C)C)C(C)(C)c1ccccc1`: the minimal effective dose in [1] is 0.7 mg/kg. Further, in assay [2], the inhibition (usually how much of the control response was suppressed) amounted to 78%. Also, the pIC50 – broadly, the negative decadic logarithm of the IC50, by convention in mol/L – in [3] is 7.96; in [4], 6.54; in assay [6], 8.28. Also, the MTD (in general, the largest dose that counted as tolerated) in assay [5] was greater than 3 mg/kg.

In the case of `CCOC(=O)/C(C)=C/[C@H](C(C)C)N(C)C(=O)[C@@H](NC(=O)[C@@H](NC)C(C)(C)c1ccccc1)C(C)(C)C`, the minimal effective dose in assay [1] came out at 0.4 mg/kg. For the same molecule, the inhibition in assay [2] stood at 97%. Further, the negative logarithm of the IC50 (pIC50) in assay [3] was 6.30; in assay [4] it was 5.73; in [7], 6.24; in assay [8] it was 7.86; in [10] it was 7.00; in assay [6] it was 7.47. Moreover, the pKd (usually the negative decadic logarithm of the Kd, by convention in mol/L) in assay [9] was 5.40.

In the case of `CN[C@H](C(=O)N[C@H](C(=O)N(C)[C@H](/C=C(\C)C(=O)O)C(C)C)C(C)(C)C)C(C)(C)C1CCCCC1`, the minimal effective dose in [1] was 1 mg/kg. In addition, the inhibition in [2] stood at 93%. Also, the pIC50 is 8.24 in assay [3], 6.81 in assay [4] and 8.41 in [6]. This molecule showed a pKd in assay [9] of 5.92.

For the molecule `CN[C@H](C(=O)N[C@H](C(=O)N(C)[C@H](/C=C(\C)C(=O)O)C(C)C)C(C)(C)SC)C(C)(C)c1ccccc1`, in assay [1], the minimal effective dose came out at 0.5 mg/kg. Moreover, the inhibition in assay [2] was 76%. The pIC50 in [3] was 8.15; in [4], 6.52; in [7], 7.73; in assay [8], 8.52; in assay [11], 8.22; in assay [10], 7.80. In assay [6], this molecule gave a pIC50 of 8.57. In addition, the pKd in [9] is 6.15.

Consider `CCCC[C@@H](/C=C(\C)C(=O)O)N(C)C(=O)[C@@H](NC(=O)[C@@H](NC)C(C)(C)c1ccccc1)C(C)(C)C`, for which the inhibition in assay [2] was 52%. Also, the pIC50 is 7.11 in assay [3]; less than 5.52 in assay [4]; 7.28 in assay [11]; 6.57 in assay [10]; 7.44 in [6].

Consider `C/C(=C\[C@H](C(C)C)N(C)C(=O)[C@@H](NC(=O)[C@@H](N(C)CCO)C(C)(C)c1ccccc1)C(C)(C)C)C(=O)O`, for which, in assay [2], the inhibition is 72%. Besides, the pIC50 is 7.21 in assay [3], less than 5.52 in [4] and 7.35 in assay [6]. Moreover, the pKd in [9] was 6.00.

For `CN[C@H](C(=O)N[C@H](C(=O)N(C)[C@H](/C=C(\C)C(=O)N1CCN(C)CC1)C(C)C)C(C)(C)C)C(C)(C)c1ccccc1`, in assay [1], the minimal effective dose amounted to 3 mg/kg. This molecule also returned an inhibition in assay [2] of 69%. In addition, the pIC50 in assay [3] was 7.22; in assay [4] it was 5.63; in assay [6], 7.48. Further, the MTD in assay [5] was determined as 15 mg/kg.

As to `CC/C(=C\[C@H](C(C)C)N(C)C(=O)[C@@H](NC(=O)[C@@H](NC)C(C)(C)c1ccccc1)C(C)(C)C)C(=O)O`, the minimal effective dose in [1] was found to be 2 mg/kg. Also, the inhibition in assay [2] worked out at 83%. Moreover, the pIC50 in assay [3] was 7.85; in assay [4], 6.29; in assay [7], 7.68; in [8], 8.20; in assay [11], 8.18; in [10], 7.71. Besides, the pIC50 in [6] was 8.27.

In assay [2], `C/C(=C\[C@H](C(C)C)N(C)C(=O)[C@@H](NC(=O)[C@@H](Cc1ccccc1)C(C)(C)c1ccccc1)C(C)(C)C)C(=O)O` had an inhibition of 46%. For the same molecule, the pIC50 was 5.65 in assay [3], less than 5.22 in assay [4] and 5.77 in [6].

In [2], `CN[C@H](C(=O)N[C@H](C(=O)N(C)[C@H](C[C@@H](C)C(=O)O)C(C)C)C(C)(C)C)C(C)(C)c1ccccc1` came in with an inhibition of 99%. For the same molecule, the pIC50 in [3] is 7.72; in assay [4] it was 5.88; in assay [6] it was 8.07. In assay [9], this molecule gave a pKd of 5.40.

Turning to `C/C(=C\[C@H](C(C)C)N(C)C(=O)[C@@H](NC(=O)[C@@H](N(C)C)C(C)(C)c1ccccc1)C(C)(C)C)C(=O)O`, in assay [1], the minimal effective dose was found to be 1 mg/kg. This molecule came in with an inhibition in assay [2] of 93%. The pIC50 in [3] is 8.43; in assay [4], 6.94; in assay [6], 8.80.

Consider `CNC(=O)/C(C)=C/[C@H](C(C)C)N(C)C(=O)[C@@H](NC(=O)[C@@H](NC)C(C)(C)c1ccccc1)C(C)(C)C`, for which the inhibition in [2] amounted to 78%. Besides, the pIC50 is 6.89 in assay [3]; 5.80 in [4]; 7.59 in [7]; 6.18 in [12]; 7.05 in assay [10]; 7.17 in assay [6].

As to `CCN(C(=O)[C@@H](NC(=O)[C@@H](NC)C(C)(C)c1ccccc1)C(C)(C)C)[C@H](/C=C(\C)C(=O)O)C(C)C`, the inhibition in assay [2] turned out to be 11%. Besides, the pIC50 is 6.71 in [3], less than 5.52 in assay [4] and 6.96 in assay [6].

In turn, `CNC(=O)CN[C@H](C(=O)N[C@H](C(=O)N(C)[C@H](/C=C(\C)C(=O)O)C(C)C)C(C)(C)C)C(C)(C)c1ccccc1` displayed an inhibition in [2] of 0%. The pIC50 in [3], in [4] and in assay [6] was less than 5.52 each time.

With `CN[C@H](C(=O)N[C@H](C(=O)N(C)[C@H](/C=C(\C)C(=O)O)C(C)C)C(C)(C)C)[C@@H](C)c1ccccc1`, in [2], the inhibition is 84%. Also, the pIC50 in [3] is 6.38; in assay [4] it was less than 5.52; in assay [6], 6.68.

Turning to `C/C(=C\[C@H](C(C)C)N(C)C(=O)[C@@H](NC(=O)[C@@H](C(C)(C)c1ccccc1)S(C)(=O)=O)C(C)(C)C)C(=O)O`, in assay [2], the inhibition worked out at 80%. The pIC50 in assay [3] was 5.68; in assay [4], less than 5.52; in [6], 5.76.

In [2], `C/C(=C\[C@H](C(C)C)N(C)C(=O)[C@@H](NC(=O)[C@@H](O)C(C)(C)c1ccccc1)C(C)(C)C)C(=O)O` registered an inhibition of 21%. In addition, the pIC50 in assay [3], in assay [4] and in [6] was less than 5.52 each time.

For the molecule `CN[C@H](C(=O)N[C@H](C(=O)N(C)[C@H](/C=C(\C)C(=O)N1CCOCC1)C(C)C)C(C)(C)C)C(C)(C)c1ccccc1`, in assay [1], the minimal effective dose is 3 mg/kg. The inhibition in assay [2] turned out to be 69%. The results for the pIC50 in assay [3], in assay [4] and in assay [6] were 7.12, 5.92 and 7.38, respectively.

In assay [2], `C/C(=C\[C@H](C(C)C)N(C)C(=O)[C@@H](NC(=O)[C@H](C(C)(C)c1ccccc1)S(C)(=O)=O)C(C)(C)C)C(=O)O` returned an inhibition of 80%. Besides, the pIC50 in [3] was 5.68; in assay [4], less than 5.52; in assay [6], 5.76.

In the case of `CCCCCC(C)(C)[C@H](NC)C(=O)N[C@H](C(=O)N(C)[C@H](/C=C(\C)C(=O)O)C(C)C)C(C)(C)C`, in assay [2], the inhibition was found to be 72%. For the same molecule, the pIC50 is 7.72 in assay [3], 6.29 in assay [4] and 8.05 in assay [6].

`CN[C@H](C(=O)N[C@H](C(=O)N(C)[C@H](/C=C(\C)C(N)=O)C(C)C)C(C)(C)C)C(C)(C)c1ccccc1` yielded an inhibition in [2] of 72%. In addition, the pIC50 is 6.79 in assay [3], less than 5.52 in [4] and 7.19 in [6].

`CN[C@H](C(=O)N(C)[C@H](C(=O)N(C)[C@H](/C=C(\C)C(=O)O)C(C)C)C(C)(C)C)C(C)(C)c1ccccc1` had an inhibition in [2] of 4%. The pIC50 in assay [3], in [4] and in [6] was less than 5.52 each time.

In turn, `CN[C@H](C(=O)N[C@H](C(=O)N[C@H](/C=C(\C)C(=O)O)C(C)C)C(C)(C)C)C(C)(C)c1ccccc1` displayed an inhibition in [2] of 79%. For the same molecule, the pIC50 was 6.89 in assay [3]; less than 5.52 in assay [4]; 6.69 in [7]; 7.64 in assay [8]; 7.27 in assay [10]; 7.37 in [6].

`CC[C@H](C(=O)N[C@H](C(=O)N(C)[C@H](/C=C(\C)C(=O)O)C(C)C)C(C)(C)C)C(C)(C)c1ccccc1`: the inhibition in assay [2] was 54%. Moreover, the pIC50 in [3] is 5.92; in assay [4] it was 5.28; in assay [6], 6.04.

In turn, `C=CC[C@@H](C(=O)N[C@H](C(=O)N(C)[C@H](/C=C(\C)C(=O)O)C(C)C)C(C)(C)C)C(C)(C)c1ccccc1` registered an inhibition in assay [2] of 63%. The pIC50 in assay [3] was 5.92; in [4], less than 5.22; in [6] it was 5.94.

The molecule `CN[C@H](C(=O)N[C@H](C(=O)N(C)[C@H](/C=C(\C)C(=O)NCc1ccc(-c2ccccc2)cc1)C(C)C)C(C)(C)C)C(C)(C)c1ccccc1` yielded an inhibition in assay [2] of 11%. Moreover, the pIC50 in assay [3] was 5.78; in assay [4], less than 5.52; in assay [6] it was 6.18.

Consider `CN[C@H](C(=O)N[C@H](C(=O)N(C)[C@H](/C=C(\C)C(=O)O)C(C)C)C(C)(C)C)C(C)(C)c1ccc(-c2ccccc2)cc1`, for which, in assay [2], the inhibition came out at 86%. Moreover, the pIC50 in assay [3] is 8.17; in assay [4], 6.75; in assay [6] it was 8.49.

As to `CN[C@H](C(=O)N[C@H](C(=O)N(C)[C@H](/C=C(\C)C(=O)O)Cc1ccccc1)C(C)(C)C)C(C)(C)c1ccccc1`, the inhibition in assay [2] stood at 44%. Moreover, the pIC50 is 5.88 in [3], less than 5.52 in assay [4] and 6.32 in [6].

For the origin of these results see ChEMBL document CHEMBL1138753, “Synthesis and biological activity of analogues of the antimicrotubule agent N,beta,beta-trimethyl-L-phenylalanyl-N(1)-[(1S,2E)-3-carboxy-1-isopropylbut-2-enyl]- N(1),3-dimethyl-L-valinamide (HTI-286)” (J Med Chem, 2004).
